Rce1 inhib: inhibitors of yeast Ras-converting enzyme; Q03530; yeast membranes, quenched prenylated peptide cleavage fluorescence; calls only; 290,000 compounds, 0.27% hits;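 active = fall in fluorescence gain of 50% or more versus controls, with final raw signal at or below 3038400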;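 also: plate controls were neutral control wells for no effect and wells lacking membranes for full effect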
UCH37 inh: blocks the human deubiquitinase UCH37 | Q9Y5K5 | purified proteasome/UCH37, Ub-AMC cleavage fluorescence | inhibition, % (concentration not given with the values) | 330,000 compounds, 0.33% hits;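 active = mean inhibition over replicate wells above about 20%, limit read from the data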;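 also: 0% = compound-free wells with enzyme and 100% = wells lacking proteasome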
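Reagent: Ub-AMC substrate; assay system: Proteasome-associated human UCH37 deubiquitinase; controls: no-proteasome and no-compound wells; read-out: % inhibition of Ub-AMC cleavage fluorescence; timing: 30 min preincubation with enzyme, 25 min cleavage at room temperature; signal: AMC fluorescence from Ub-AMC cleavage, excitation 355 nm, emission 460 nm; buffer or medium: Tris-HCl pH 7.4 plus ovalbumin, ATP-MgCl2, DTT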
T cell modulator: modulates CD8 T cell binding to vesicles; 2C CD8+ T cell-vesicle binding, flow cytometry; stronger effect = lower value; response (vesicle binding), % at 7 µM; AID 2052; 330,000 compounds, 0.068% hits;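 active = response, share of CD8 T cells binding vesicles, and their 90th percentile fluorescence all below set limits, cut at about 80% in these data, passing the limit was not always enough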;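 also: values below 100% mean blocked vesicle binding to the CD8+ T cells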
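material = purified 2C TCR transgenic mouse naive CD8+ T cells | controls = Unloaded micro-vesicles (low), QL9 vesicles with 0.7% DMSO (high) | detection = cytometric PE anti-B7-1 and Alexa647 anti-CD8 signals after 1% paraformaldehyde fixation | incubation = binding step 1.5 h, 37 °C, antibody labelling 20 min, ice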
MEKK2wt PB1 HTS: raises or lowers MEK5 binding to wildtype human MEKK2 PB1 domain; Q9Y2U5; bead flow cytometry, Alexa488-MEK5 binding to MEKK2 WT; actives lie on both sides; binding response (% of control), % at 10 µM; 290,000 compounds, 1.1% hits; AID 1531; in the data active = binding response below about 67% or above about 130%
MEKK3 PB1 HTS: MEKK3-MEK5 PB1 interaction, increase or decrease; binding response (% of control), % at 10 µM; bead-based flow cytometry, Alexa488-MEK5 binding to MEKK3; actives lie on both sides; 0 = blocked by unlabeled MEK5, 100 = vehicle; 290,000 compounds, 1.4% hits;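 active = binding response more than 3 SD above or below the average of its plate-row segment, actives on both sides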;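 also: Alexa488 bead fluorescence after subtracting the streptavidin-only scavenger bead signal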
Target sequence (Q99759 whole entry, looked up): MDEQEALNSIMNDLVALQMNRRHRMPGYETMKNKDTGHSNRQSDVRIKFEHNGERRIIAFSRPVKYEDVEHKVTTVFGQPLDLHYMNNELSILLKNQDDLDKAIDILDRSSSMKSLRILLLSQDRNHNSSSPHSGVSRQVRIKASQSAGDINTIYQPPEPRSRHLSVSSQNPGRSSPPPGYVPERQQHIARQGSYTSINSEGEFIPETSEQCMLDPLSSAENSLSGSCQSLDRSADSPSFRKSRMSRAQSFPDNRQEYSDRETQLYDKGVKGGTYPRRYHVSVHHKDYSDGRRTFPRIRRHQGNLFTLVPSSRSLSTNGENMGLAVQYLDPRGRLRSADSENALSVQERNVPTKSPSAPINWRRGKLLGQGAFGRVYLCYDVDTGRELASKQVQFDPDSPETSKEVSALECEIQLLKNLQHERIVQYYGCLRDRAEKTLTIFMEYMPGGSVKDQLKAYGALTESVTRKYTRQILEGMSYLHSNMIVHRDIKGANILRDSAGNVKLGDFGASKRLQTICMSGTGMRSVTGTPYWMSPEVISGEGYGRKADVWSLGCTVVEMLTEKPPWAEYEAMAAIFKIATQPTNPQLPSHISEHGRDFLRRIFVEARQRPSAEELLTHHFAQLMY
MEKK2 mut-MEK5: signal of MEK5 binding to mutant human MEKK2 PB1 domain. AID 1530. percent response, % at 10 µM. bead flow cytometry, Alexa488-MEK5 binding to MEKK2 mutant. 290,000 compounds, 0.35% hits; in the data active = percent response above about 24%, passing the limit was not always enough
MEKK2wt confirm: raises or lowers MEK5 binding to wildtype human MEKK2, retest; bead flow cytometry, Alexa488-MEK5 binding to MEKK2 WT; actives lie on both sides; binding response (% of control), % at 10 µM; shares compounds with MEKK3 PB1 HTS; 5,900 compounds, 2.4% hits; in the data active = binding response below about 16% or above about 210%; inactive = in between
MEKK2mut confirm: signal of MEK5 binding to mutant human MEKK2, retest; shares compounds with MEKK3 PB1 HTS; bead flow cytometry, Alexa488-MEK5 binding to MEKK2 mutant; percent response, % at 10 µM; 5,900 compounds, 2% hits; AID 1893; in the data active = percent response mostly above about 71%, no sharp cut-off; inactive = mostly below about 38%;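 also: higher means compound restores mutant binding toward wildtype level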
MEKK3 confirm: MEKK3-MEK5 PB1 inhibition, single concentration confirmation; 5,900 compounds, 1.8% hits; binding response (% of control), % at 10 µM; shares compounds with MEKK3 PB1 HTS; bead flow cytometry, Alexa488-MEK5 binding to MEKK3; stronger effect = lower value;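 active = binding response below 72% of control, or above a set upper limit, though filed actives all read lower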;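 also: 100% = DMSO only wells and 0% = binding blocked by excess unlabeled MEK5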
Active calls of the source: *; i = inactive; ? = inconclusive; / = not tested or not shown; + = active, no number; ! = a repeat was not active; [ ] = another dose, or the depositor's remark. In the library only some 2.5% were active in any assay of this set; here they are far more common.

SMILES	Rce1 inhib	UCH37 inh	T cell modulator	MEKK2wt PB1 HTS	MEKK3 PB1 HTS	MEKK2 mut-MEK5	MEKK2wt confirm	MEKK2mut confirm	MEKK3 confirm
CCCOc1ccc2c(c1)C(=NN=C(N)N)c1cc(OCCC)ccc1-2	i	5	i	191*	99	32*	249*	88*	111
C#CCOCCOCCOCCNc1nc(N2CCN(C(=O)[C@H]([C@@H](C)CC)n3cc([C@@H](N)Cc4ccc(O)cc4)nn3)CC2)nc(N2CCN(C(=O)[C@H]([C@@H](C)CC)n3cc([C@@H](N)Cc4ccc(O)cc4)nn3)CC2)n1	i	-1	595	151*	108	31	136	15	104
COc1ccc(C=NNc2ccccc2[N+](=O)[O-])c(C(=O)O)c1OC	/	14	/	/	/	/	/	/	/
O=C1C2C3C=CC(CC3)C2C(=O)N1N=Cc1ccc(O)c(O)c1 (stereo not given)	/	1	/	/	/	/	/	/	/
O=C1/C(=C/c2ccncc2)SC(=S)N1N1CCOCC1	i	7	341	37*[inhibitor]	42*[inhibitor]	-12	99	-4	103
COC(=O)c1ccc(CSc2nnc(-c3ccc4c(c3)OCO4)n2-c2ccccc2)o1	i	5	350	109	131*	4	104	3	105
CCOC(=O)CCC(NC(=O)CCCCC(=O)NC(CCC(=O)OCC)C(=O)OCC)C(=O)OCC (stereo not given)	i	3	279	107	130*	1	106	0	103
COc1ccc(-c2nn(-c3ccccc3)cc2C(=O)OCC(=O)c2ccc(C)c([N+](=O)[O-])c2)cc1	i	2	388	104	102	4	/	/	/
N#Cc1nc(-c2ccco2)oc1N1CCCC1	i	-98	332	101	100	2	/	/	/
Cc1ccc(C)c(NC(=O)NNS(=O)(=O)c2ccc(C)c(C)c2)c1	i	2	274	96	97	-5	/	/	/
Cc1ccc(C)c(S(=O)(=O)NN=Cc2ccc(N3CCOCC3)cc2)c1	/	8	/	/	/	/	/	/	/
CCOC(=O)C1CCCN(S(=O)(=O)c2cccs2)C1 (stereo not given)	i	0	/	114	122*	7	97	-7	97
CC(=O)C1=C(O)C(=O)N(c2ccc(S(=O)(=O)Nc3nccs3)cc2)C1c1ccc([N+](=O)[O-])cc1 (stereo not given)	i	9	319	62*[inhibitor]	57*[inhibitor]	-47	103	4	105
CC1C(c2ccccc2)N(C)CCC12NC(=O)NC2=O (stereo not given)	i	0	309	6.0*[inhibitor]	4.0*[inhibitor]	-45	101	-1	105
CCC(C)NC(=O)c1cc2cc3ccc(OC)cc3nc2s1 (stereo not given)	?	i	376	120	126*	5	97	-4	98
O=C(O)CCCNc1c(C(=O)Nc2ccc(Cl)cc2)cc([N+](=O)[O-])cc1[N+](=O)[O-]	i	12	144	118	135*	11	105	8	107
COc1cc(C=NNc2nncn2N=Cc2ccc(O)c(OC)c2)ccc1O	/	6	/	/	/	/	/	/	/
COc1cccc(/C=N/n2c(CO)nc3ccccc32)c1OC	i	/	780	77	71*[inhibitor]	-8	106	5	103
COc1ccc(C=NOCC(=O)Nc2cc(C)on2)cc1OC	/	4	/	/	/	/	/	/	/
CCC(C)N=C1SCC(C)(/C=N/O)S1 (stereo not given)	/	/	907	135*	128*	6	91	-5	95
CCOc1ccc(NC(=O)CC2C(=O)N(c3ccc(OC)cc3)C(=S)N2Cc2ccccn2)cc1 (stereo not given)	i	1	312	93	96	-7	/	/	/
Cc1ccccc1Nc1nc(NCc2ccco2)c2ccccc2n1	i	-51	311	149*	104	35	169	55	104
O=C(CNC(=O)c1ccc(S(=O)(=O)N2CCCC2)cc1)NN=Cc1c(Cl)cccc1Cl	/	2	/	/	/	/	/	/	/
COc1ccc(CNC(=O)C(c2ccco2)N(C(=O)c2ccccn2)c2ccccc2)cc1 (stereo not given)	i	0	454	55*[inhibitor]	59*[inhibitor]	-15	96	-4	98
O=C(c1cnc2n(c1=O)CCS2)N1CCN(c2ccccc2Cl)CC1	/	/	/	107	96	5	/	/	/
SMILES	Rce1 inhib	UCH37 inh	T cell modulator	MEKK2wt PB1 HTS	MEKK3 PB1 HTS	MEKK2 mut-MEK5	MEKK2wt confirm	MEKK2mut confirm	MEKK3 confirm
COc1cccc(OCC(O)CN2CCC(CN3C(=O)c4cccc5cccc(c45)C3=O)CC2)c1 (stereo not given)	i	-79	162	156*	115	-3	115	11	100
CCC1=C(OC(=O)N(CC)CC)N2C(=O)OC(=NCCc3c[nH]c4ccccc34)[C@]2(Cc2ccccc2)[C@H]2C1=CC[C@H]1C(=O)N(CC(=O)OC)C(=O)[C@H]12	i	3	211	2.0*[inhibitor]	2.0*[inhibitor]	0	98	-4	99
COc1ccc(NC(=O)N/C=C/c2ccco2)cc1	i	4	131	95	106	-4	/	/	/
CN(C)CCSc1nc(-c2ccccc2)nc2c1CCC2	i	1	226	111	138*	1	107	2	103
O=C(c1cccs1)N1CCc2c([nH]c3ccccc23)C1c1ccc(Cl)cc1 (stereo not given)	i	2	564	90	101	-17	/	/	/
Cc1nn(CCC(N)=O)c2nc(-c3cccs3)cc(C(F)(F)F)c12	i	-331	223	101	108	0	/	/	/
CCCN1CCN(CCCNC(=O)Cn2cc3c(n2)CCCC3)CC1	i	2	336	97	98	2	/	/	/
Cc1ccc(N(CC2=NCCN2)c2cccc(O)c2)cc1	i	0	514	132	35*![inhibitor]	10	115	2	103
CN1CCN(CCCNC(=O)c2cc3c(-c4ccc(Cl)cc4)nn(C)c3s2)CC1	+	-132	498	180*	108	17	150	25	103
COc1cccc(C=Nc2oc(-c3ccccc3)cc2C#N)c1O	/	-3	/	/	/	/	/	/	/
Cc1cc(=O)[nH]c(NN=CC2=C(N3CCOCC3)/C(=C\c3ccc(Cl)cc3)CC2)n1	/	-10	/	/	/	/	/	/	/
O=C(Nc1nnc(-c2ccncc2)o1)c1cccc(N2C(=O)CCC2=O)c1	i	4	330	103	100	2	/	/	/
CC1(C)CC(NCc2cccc([N+](=O)[O-])c2)CC(C)(C)N1	i	3	4	107	106	6	/	/	/
Cc1cccc(N=C2Sc3nc4c(C)c(C)ccc4cc3CN2CCN2CCOCC2)c1	i	4	253	144*	113	24*	136	17	108
CC(=O)N(/N=C1\Sc2ccccc2C1=O)c1cccc(C)c1	i	/	318	107	107	9	/	/	/
CCc1c(C(=O)NN=Cc2cccs2)nnn1-c1nonc1N	/	3	/	/	/	/	/	/	/
COc1cc(CCC(=O)OCC(=O)Nc2ncc(Cl)cc2Cl)cc(OC)c1OC	i	1	163	93	98	14	/	/	/

Screening results (PubChem)
